{"source": "paper PMC5656813", "about": "(Arthritis & Rheumatology (Hoboken, N.j.), 2017)", "key": {"[1]": {"test_system": "patients with RA who had had an insufficient response to MTX", "details": "cited from earlier work"}, "[2]": {"assay": "Studies 1 and 2, steady‐state plasma PK of filgotinib and its major metabolite", "assay_type": "in vivo, human", "details": "for Tmax of major metabolite, steady state: median (range)", "how_it_was_run": "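RA patients on stable methotrexate took oral test compound or placebo capsules for 4 weeks: 200 mg once daily or 100 mg twice daily (study 1), or 30, 75, 150 or 300 mg once daily (study 2). In a subset (12 and 15 patients), plasma parent and major metabolite were sampled predose and 1, 2, 3, 5 and 8 h after the morning dose, at week 2 or 4. Descriptive statistics were calculated by dose.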"}, "[3]": {"details": "cited from earlier work"}, "JAK‐1": {"test_system": "JAK‐1", "details": "cited from earlier work"}, "[4]": {"details": "after filgotinib 30 mg once daily, study 2, arithmetic mean (coefficient of variation)"}, "[5]": {"details": "after filgotinib 75 mg once daily, study 2, arithmetic mean"}, "[6]": {"details": "after filgotinib 100 mg twice daily, study 1, arithmetic mean (coefficient of variation)"}, "[7]": {"details": "after filgotinib 150 mg once daily, study 2, arithmetic mean (coefficient of variation)"}, "[8]": {"details": "after filgotinib 200 mg once daily, study 1, arithmetic mean (coefficient of variation)"}, "[9]": {"details": "after filgotinib 300 mg once daily, study 2, arithmetic mean (coefficient of variation)"}}}
{"smiles": "CC[C@@H]1CN(C(=O)NCC(F)(F)F)C[C@@H]1c1cnc2cnc3[nH]ccc3n12", "note": "[ABT‐494]", "values": [{"measurement": "effect on natural killer (NK) cells", "setting": "[1]", "value": "decreased"}, {"measurement": "effect on hemoglobin", "setting": "[1]; middle and higher doses, within 4 weeks", "value": "decline in hemoglobin"}]}
{"smiles": "Nc1nc2cccc(-c3ccc(CN4CCS(=O)(=O)CC4)cc3)n2n1", "note": "[major metabolite]", "values": [{"measurement": "dose proportionality of PK", "setting": "[2]; 30–300 mg range", "value": "essentially dose proportional"}, {"measurement": "AUCtau of major metabolite, steady state", "setting": "[2]; [4]", "value": "11.2 (52.2) μg.hour/ml"}, {"measurement": "Cmax of major metabolite, steady state", "setting": "[2]; [4]", "value": "0.582 (48.5) μg/ml"}, {"measurement": "Tmax of major metabolite, steady state", "setting": "[2]; after filgotinib 30 mg once daily, study 2", "value": "5 (1–8) hours"}, {"measurement": "AUCtau of major metabolite, steady state", "setting": "[2]; [5]", "value": 26.0, "unit": "µg·h/mL"}, {"measurement": "Cmax of major metabolite, steady state", "setting": "[2]; [5]", "value": 1.46, "unit": "µg/mL"}, {"measurement": "Tmax of major metabolite, steady state", "setting": "[2]; after filgotinib 75 mg once daily, study 2", "value": "5.5 (3–8) hours"}, {"measurement": "AUCtau of major metabolite, steady state", "setting": "[2]; [6]", "value": "33.1 (26.3) μg.hour/ml"}, {"measurement": "Cmax of major metabolite, steady state", "setting": "[2]; [6]", "value": "3.18 (25.0) μg/ml"}, {"measurement": "Tmax of major metabolite, steady state", "setting": "[2]; after filgotinib 100 mg twice daily, study 1", "value": "2 (0–5) hours"}, {"measurement": "AUCtau of major metabolite, steady state", "setting": "[2]; [7]", "value": "75.9 (31.0) μg.hour/ml"}, {"measurement": "Cmax of major metabolite, steady state", "setting": "[2]; [7]", "value": "3.79 (26.5) μg/ml"}, {"measurement": "Tmax of major metabolite, steady state", "setting": "[2]; after filgotinib 150 mg once daily, study 2", "value": "3 (2–5) hours"}, {"measurement": "AUCtau of major metabolite, steady state", "setting": "[2]; [8]", "value": "71.8 (31.3) μg.hour/ml"}, {"measurement": "Cmax of major metabolite, steady state", "setting": "[2]; [8]", "value": "3.77 (23.6) μg/ml"}, {"measurement": "Tmax of major metabolite, steady state", "setting": "[2]; after filgotinib 200 mg once daily, study 1", "value": "3 (1–5) hours"}, {"measurement": "AUCtau of major metabolite, steady state", "setting": "[2]; [9]", "value": "93.9 (20.4) μg.hour/ml"}, {"measurement": "Cmax of major metabolite, steady state", "setting": "[2]; [9]", "value": "4.62 (9.98) μg/ml"}, {"measurement": "Tmax of major metabolite, steady state", "setting": "[2]; after filgotinib 300 mg once daily, study 2", "value": "3 (3–8) hours"}, {"measurement": "time of dosing to attain steady state", "setting": "[2]; in vivo", "value": "≤ 4", "unit": "days"}, {"measurement": "exposure to major metabolite, higher than exposure to parent filgotinib", "setting": "[2]; steady state, 75–300 mg dose range", "value": 13, "unit": "fold"}, {"measurement": "half‐life", "setting": "[3]", "value": "~24", "unit": "h"}, {"measurement": "overall exposure of metabolite, higher than that of filgotinib", "setting": "[3]; in humans", "value": "~15", "unit": "fold"}, {"measurement": "JAK‐1 inhibition potency of metabolite, lower than filgotinib", "setting": "JAK‐1", "value": "~10", "unit": "fold"}]}
